From PubChem BioAssay
Mdm2 MdmX PPI = human Mdm2/MdmX binding inhibition. 3% of 330,000 active. SaOS-2 split-luciferase Mdm2/MdmX complementation, luminescence. inhibition, % at 8 µM;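 active = inhibition of at least 50% at 8 µM in the primary screen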
Granule exo inh = blocks lytic granule exocytosis; TALL-104 LAMP-1 surface exposure, flow cytometry; cells stimulated with thapsigargin and PMA; inhibition, % at 10 µM; 0.66% of 360,000 active;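 active = inhibition above about 55%, limit read from the data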
UPR CHOP act = apoptotic UPR (CHOP) activation; CHO-CHOP luciferase reporter, luminescence; percent of tunicamycin response over DMSO baseline; activation, % at 10 µM; 0.34% of 330,000 active; AID 449763;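 active = at 10 µM dose, activation of 40% or more, normalized to positive control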;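 note: 100% = tunicamycin at 10 µg/mL and 0% = DMSO alone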
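Dosing – one dose, 10 µM in 0.5% DMSO · System – CHO-CHOP cells, stable luciferase reporter of PERK-eIF2a-CHOP signalling · Input – 500 cells/well · Control set – tunicamycin 10 µg/mL final as positive, DMSO-only wells as negative · Timing – 6 h compound treatment, 37 °C · Measure – % activation vs tunicamycin · Technique – luminescence read with Steady-Glo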
XBP1 UPR activ = activators of adaptive arm of unfolded protein response (XBP1); CHO-XBP1 luciferase reporter, IRE1-XBP1 UPR activation, luminescence; percent of tunicamycin response, DMSO as zero; activation, % at 20 µM; 0.33% of 330,000 active; AID 463104;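 active = versus positive control, 20 µM dose yields 30% or more activation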;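 note: 100% = tunicamycin at 10 µg/mL and 0% = DMSO only wells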
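Material: CHO cell line with stable XBP1 luciferase reporter; schedule: 16-18 h cell attachment at 37 °C, then 6 h compound exposure; signal: glow luminescence from Steady-Glo reagent; medium: serum-containing F12 medium, 10% FBS; benchmarks: tunicamycin 10 µg/mL and vehicle-only wells; read-out: percent activation relative to tunicamycin reference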
ABHD5 PLIN5 PPI = inhibitors of human ABHD5-perilipin-5 interaction; Q00G26+Q8WTS1; Split G. princeps luciferase complementation, luminescence, 4 h; inhibition, % at 4 µM; 0.78% of 360,000 active; AID 602281;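 active = inhibition above the mean inhibition across every tested compound plus 3 SD, cut at about 22% in these data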;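 note: 0% = DMSO only wells and the 100% control is not disclosed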
Target sequence (Q00G26 whole entry, looked up): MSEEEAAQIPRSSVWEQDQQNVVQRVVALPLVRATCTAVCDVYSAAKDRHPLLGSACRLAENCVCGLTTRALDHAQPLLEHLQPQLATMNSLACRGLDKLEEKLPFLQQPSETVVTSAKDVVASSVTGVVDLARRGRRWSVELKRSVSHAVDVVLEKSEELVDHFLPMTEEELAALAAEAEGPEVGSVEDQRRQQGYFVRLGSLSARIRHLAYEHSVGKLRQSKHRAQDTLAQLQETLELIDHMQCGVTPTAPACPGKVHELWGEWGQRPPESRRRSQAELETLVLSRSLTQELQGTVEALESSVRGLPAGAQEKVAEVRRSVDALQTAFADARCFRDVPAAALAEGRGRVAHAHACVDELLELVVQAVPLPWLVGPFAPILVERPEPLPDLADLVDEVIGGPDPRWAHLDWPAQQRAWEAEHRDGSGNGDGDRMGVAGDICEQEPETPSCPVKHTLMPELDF
Target sequence (Q8WTS1 whole entry, looked up): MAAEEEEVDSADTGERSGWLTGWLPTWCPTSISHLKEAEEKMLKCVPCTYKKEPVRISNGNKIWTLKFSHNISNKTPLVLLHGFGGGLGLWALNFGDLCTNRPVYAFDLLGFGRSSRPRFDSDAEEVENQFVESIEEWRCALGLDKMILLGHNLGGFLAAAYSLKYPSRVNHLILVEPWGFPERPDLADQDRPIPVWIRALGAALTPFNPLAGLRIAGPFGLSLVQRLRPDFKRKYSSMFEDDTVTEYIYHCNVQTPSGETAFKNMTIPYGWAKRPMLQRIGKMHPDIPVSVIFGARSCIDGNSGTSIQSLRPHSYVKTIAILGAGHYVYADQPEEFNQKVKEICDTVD
Mdm2-MdmX conf = human Mdm2/MdmX binding inhibition, confirmed; shares compounds with Mdm2 MdmX PPI; luminescent assay; inhibition, % at 8 µM; 55% of 10,000 active; in the data active = inhibition above about 40%
Full FLuc ctr = counter-screen for Mdm2/MdmX inhibitors: full-length luciferase | shares compounds with Mdm2 MdmX PPI | SaOS-2 full-length luciferase counterscreen, luminescence | 77% of 6,200 active | inhibition, % at 8 µM;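 active = mean inhibition at 8 µM reaching about 37%, which flags the compound as non-specific, limit read from the data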;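 note: p53-null SaOS-2 cells with luciferase driven by a doxycycline-inducible promoter; compound on cells about two nights before reading with doxycycline added after day one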
The depositor's hits bear a star. A selection: hits, their analogues and other compounds. The true share with any hit is near 4%.

What do the screens show for `CS(=O)c1nc(-c2ccc(Br)cc2)cc(-c2ccccc2)c1C#N` (configuration not stated)?
Mdm2 MdmX PPI: 100*; Granule exo inh: 53; UPR CHOP act: 162*; XBP1 UPR activ: 1; ABHD5 PLIN5 PPI: 7; Mdm2-MdmX conf: 87*; Full FLuc ctr: 6

How did Oc1ccc2ccccc2c1N=Nc1ccccc1F do in these assays?
Mdm2 MdmX PPI: -9; Granule exo inh: -2; UPR CHOP act: 4; XBP1 UPR activ: -1; ABHD5 PLIN5 PPI: 5

How did CCN(c1ccccc1)S(=O)(=O)c1ccc(Cl)c(NC(=O)CN2CCCCCC2)c1 do in these assays?
Mdm2 MdmX PPI: 69*; Granule exo inh: 16; UPR CHOP act: -2; XBP1 UPR activ: 2; ABHD5 PLIN5 PPI: -1; Mdm2-MdmX conf: 23

Results for O=C1NC[C@H](CCCCN2C[C@H](Cc3ccc(O)cc3)N(CCc3ccc(O)cc3)C(=O)C2=O)N(CCc2ccc(O)cc2)C1=O ?
Granule exo inh: 0; ABHD5 PLIN5 PPI: 8

How did CCCCN(C)CCNC(=O)c1cc(-c2cccnc2)nc2ccc(S(=O)(=O)N3CCC(C)CC3)cc12 do in these assays?
Mdm2 MdmX PPI: 96*; Granule exo inh: 40; UPR CHOP act: 2; XBP1 UPR activ: 5; ABHD5 PLIN5 PPI: -2; Mdm2-MdmX conf: 26

What do the screens show for `CC(=O)Nc1ccc2c(c1)CCc1ccccc1-2`?
Mdm2 MdmX PPI: -3; Granule exo inh: 16; UPR CHOP act: 7; XBP1 UPR activ: 7; ABHD5 PLIN5 PPI: 17

Results for Cc1nnc2c3ccccc3c(-c3ccccc3)nn12 ?
Mdm2 MdmX PPI: 64*; Granule exo inh: 0; UPR CHOP act: -1; XBP1 UPR activ: 5; ABHD5 PLIN5 PPI: -3; Mdm2-MdmX conf: 28

Results for CCOC(=O)C1C(=O)CC(C)(O)C(C(=O)OCC)C1c1ccc(Br)o1 (configuration not stated) ?
Mdm2 MdmX PPI: -9; UPR CHOP act: -1; XBP1 UPR activ: -3

How did Cc1cccc(NC(=O)c2nc[nH]c2C(=O)N[C@@H](CCCCNC(=O)OC(C)(C)C)C(=O)OC(C)(C)C)c1 do in these assays?
Mdm2 MdmX PPI: 61*; Granule exo inh: 8; UPR CHOP act: 2; XBP1 UPR activ: 2; ABHD5 PLIN5 PPI: -12; Mdm2-MdmX conf: 24

What do the screens show for `CC(=O)CSc1nc(N)c(C#N)c(-c2cccs2)c1C#N`?
Mdm2 MdmX PPI: 52*; Granule exo inh: 0; UPR CHOP act: -2; XBP1 UPR activ: -1; ABHD5 PLIN5 PPI: 5; Mdm2-MdmX conf: 37; Full FLuc ctr: 41*

Results for CCN(CC)CCNC(=O)c1cc(-c2cccnc2)nc2ccc(S(=O)(=O)N3CCC(C)CC3)cc12 ?
Mdm2 MdmX PPI: 100*; Granule exo inh: 16; UPR CHOP act: 7; XBP1 UPR activ: 8; ABHD5 PLIN5 PPI: 2; Mdm2-MdmX conf: 76*; Full FLuc ctr: 53*

How did O=C(c1ccc2ccccc2c1)N1CCN(S(=O)(=O)/C=C/c2ccccc2)CC1 do in these assays?
Mdm2 MdmX PPI: 18; Granule exo inh: 5; UPR CHOP act: -1; XBP1 UPR activ: -4; ABHD5 PLIN5 PPI: 3

What do the screens show for `CCOC(=O)c1c(C)[nH]c(C(=O)CSc2nnc(-c3cccs3)n2Cc2ccccc2)c1C`?
Mdm2 MdmX PPI: 65*; Granule exo inh: -1; UPR CHOP act: 0; XBP1 UPR activ: 17; ABHD5 PLIN5 PPI: -5; Mdm2-MdmX conf: 42*; Full FLuc ctr: 40*

What do the screens show for `CCOC(=O)COc1cccc2c(=O)n(CC(=O)NCc3ccc(F)cc3)ccc12`?
Mdm2 MdmX PPI: 59*; Granule exo inh: 4; UPR CHOP act: 0; XBP1 UPR activ: 9; ABHD5 PLIN5 PPI: -3; Mdm2-MdmX conf: 61*; Full FLuc ctr: 83*

What do the screens show for `Cc1sc2nc(C(C)C)nc(SCC(=O)N3c4ccccc4CC3C)c2c1C` (configuration not stated)?
Mdm2 MdmX PPI: 56*; Granule exo inh: -1; UPR CHOP act: 1; XBP1 UPR activ: 2; ABHD5 PLIN5 PPI: -1; Mdm2-MdmX conf: 27

Results for COc1cc(OC)cc(-c2c(-c3ccc(F)cc3)c3cc(-c4ccc(SC)cc4)ccc3n2C)c1 ?
Mdm2 MdmX PPI: 53*; Granule exo inh: -8; UPR CHOP act: 3; XBP1 UPR activ: 3; ABHD5 PLIN5 PPI: -4; Mdm2-MdmX conf: 10

How did COc1cc(/C=C2\CCc3ccccc3C2=O)cc(OC)c1OC do in these assays?
Mdm2 MdmX PPI: 27; Granule exo inh: 4; UPR CHOP act: 5; XBP1 UPR activ: 4; ABHD5 PLIN5 PPI: 9

Results for Cc1cccc(NC2=C/C(=N/S(=O)(=O)c3cccs3)c3ccccc3C2=O)c1 ?
Granule exo inh: 36; ABHD5 PLIN5 PPI: 2

What do the screens show for `COc1ccc(Nc2nc(-c3sc(C)nc3C)cs2)c(OC)c1`?
Mdm2 MdmX PPI: 65*; Granule exo inh: 5; UPR CHOP act: 6; XBP1 UPR activ: -3; ABHD5 PLIN5 PPI: -9; Mdm2-MdmX conf: 56*; Full FLuc ctr: 63*

What do the screens show for `COc1ccc(-c2cc(C(=O)Nc3cc(Br)ccc3O)no2)cc1`?
Mdm2 MdmX PPI: 83*; Granule exo inh: 4; UPR CHOP act: 1; XBP1 UPR activ: 5; ABHD5 PLIN5 PPI: -1; Mdm2-MdmX conf: 32; Full FLuc ctr: 101*

Results for Cc1cc(N)n2ncc(-c3ccc(F)cc3)c2n1 ?
Mdm2 MdmX PPI: -40; Granule exo inh: 2; UPR CHOP act: 8; XBP1 UPR activ: 3; ABHD5 PLIN5 PPI: 4

How did O=C(CSc1nc2ccc(Nc3nc(N4CCOCC4)nc(N4CCOCC4)n3)cc2s1)Nc1ccccc1Cl do in these assays?
Mdm2 MdmX PPI: 89*; Granule exo inh: 1; UPR CHOP act: 2; XBP1 UPR activ: 3; ABHD5 PLIN5 PPI: 7; Mdm2-MdmX conf: 38; Full FLuc ctr: 88*

Results for O=[N+]([O-])c1ccc(NC(=S)NCc2ccc(F)cc2)cc1 ?
Mdm2 MdmX PPI: 74*; Granule exo inh: -1; UPR CHOP act: -1; XBP1 UPR activ: -6; ABHD5 PLIN5 PPI: -11; Mdm2-MdmX conf: 22

How did Cc1ccc2cc(C#N)c(SCc3nnc(-c4ccccc4[N+](=O)[O-])o3)nc2c1 do in these assays?
Mdm2 MdmX PPI: 87*; Granule exo inh: 0; UPR CHOP act: 6; XBP1 UPR activ: 3; ABHD5 PLIN5 PPI: 4; Mdm2-MdmX conf: 79*; Full FLuc ctr: 72*

How did COc1cc(NC(=O)c2cc(-c3ccc4c(c3)OCO4)on2)cc(OC)c1OC do in these assays?
Mdm2 MdmX PPI: 60*; Granule exo inh: -10; UPR CHOP act: 2; XBP1 UPR activ: 3; ABHD5 PLIN5 PPI: 3; Mdm2-MdmX conf: 42*; Full FLuc ctr: 40*
